# According to paper PMC10630944 (Molecular Pharmaceutics, 2023):
# How the values were obtained:
# SCLC tumors (H446) [1] = experiment: MHC-I and calreticulin expression in SCLC tumors; format: in vivo, BALB/c nude mice; conditions: 1110 kBq administration group, day 1, 4, and 8
# Outline: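 In nude mice bearing s.c. H446 tumors, test compound was given i.v. as 1110 kBq once or 370 kBq on days 0, 3 and 7, with PBS controls. Tumors were examined on days 1, 4 and 8 after treatment. MHC-I and calreticulin were stained by immunohistochemistry per manufacturer's instructions, and expression was quantified. Three independent experiments were run in triplicate, reported as mean ± s.d.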
# [2] = Adverse effects in SCLC tumor-bearing mice; format: in vivo, BALB/c nude mice
# Outline: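 H446 cells (1 × 10^7 in 0.2 mL PBS) were implanted s.c. in the left shoulder of male BALB/c nude mice aged 4–5 weeks (20 ± 1 g). Mice were randomized at 2 weeks and given i.v. tail-vein PBS, unlabeled peptide 5 mg/kg, or test compound (370 kBq, 1110 kBq, or 370 kBq on days 0, 3 and 7). Body weight was followed for 30 days. Blood counts were taken on days 14 and 28 (n = 4). ALT, AST, BUN and Cr were measured on day 28. Liver, spleen, kidney, stomach and lung were H&E-stained at day 30.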
# SCLC tumors (H446) [3] = experiment: Therapeutic efficacy against SCLC; format: in vivo, BALB/c nude mice; conditions: for tumor growth compared with the PBS control group: n = 6–10
# Outline: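 Xenografts were s.c. H446 (1 × 10^7 cells) in male BALB/c nude mice, randomized 2 weeks post-inoculation. Tumor size and weight were tracked for 30 days (n = 6–10), and tumor volumes were analysed by one-way ANOVA. At day 30, formalin-fixed tumors had H&E and γH2AX immunofluorescence.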
# [4] = In vitro stability in mouse serum; format: in vitro ADME; conditions: room temperature, 24 h of incubation, iTLC, average of three independent samples
# H446 cells [5] = experiment: DNA damage, γH2AX imaging and Western blot, H446 cells; format: cell-based, human
# Outline: (§1)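 Cells (5 × 10^4/well) were exposed for 2 h to PBS, unlabeled peptide, free 211At or test compound (1.85, 3.7, 18.5, 37 kBq), then recovered 24 h in fresh medium. For imaging, cells were fixed, permeabilized and stained with mouse anti-γH2AX (1:800). For blotting, RIPA lysates (BCA-normalized) were run on 10% SDS-PAGE and transferred to PVDF. Blocking was 5% milk for 1 h, anti-γH2AX was applied at 4 °C for 12 h, with ECL detection and GAPDH as loading control.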
# [6] = Biodistribution in SCLC tumor-bearing BALB/c nude mice; format: in vivo
# Outline: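 H446 cells (1 × 10^7 in 0.2 mL PBS) implanted subcutaneously in left shoulder of male nude mice, 4–5 weeks, 20 ± 1 g. 211At-labelled test compound or free 211At (1110 kBq each) given in parallel via tail vein, n = 4 per group. Killed at 1, 3, 6, 12, 24 h. Tumor, main tissues and whole blood weighed and gamma-counted. Values as %ID/g (thyroid %ID/organ), mean ± s.d.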
# A549 cells [7] = experiment: In vitro cytotoxicity; format: cell-based, human; conditions: 24 h exposure, low-level SSTR2 A549 cells
# A549 cells [8] = experiment: DNA damage, γH2AX imaging and Western blot, A549 cells; format: cell-based, human
# Outline: as §1
# H446 cells [9] = experiment: Cellular uptake / binding ratio, H446 cells; format: cell-based, human
# Outline: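 Cells were grown in RPMI-1640 with 10% FCS at 37 °C and 5% CO2. Suspensions of 5 × 10^6 cells in PBS, in low-bind tubes, got 3.7 kBq and were agitated at 37 °C for 1, 3 or 6 h. Cells were then pelleted and rinsed twice with ice-cold PBS, and pellets and pooled supernatant/washes were gamma-counted. Parallel tubes held unlabeled peptide as blocker for nonspecific binding. Three independent experiments were run in triplicate.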
# [10] = groups A, D (1110 kBq) and E (3 × 370 kBq), day 30
# [11] = groups D (1110 kBq) and E (3 × 370 kBq), day 30
substance,measurement,setting,value
N-succinimidyl-3-[^211At]astatobenzoate-Oct [[^211At]SAB-Oct],expression of MHC-I and calreticulin in tumor over time,SCLC tumors (H446) [1],first increasing and then decreasing
same,liver or kidney biochemical function,[2]; 1110 kBq,did not significantly alter
same,leukocytopenia or weight loss,[2]; 1110 kBq doses,not observed
same,leukocytopenia,"[2]; 1110 kBq group, day 28",No leukocytopenia
same,Bun values,"[2]; 1110 kBq, day 28, P > 0.05",trend of decreased Bun values
same,"blood cells (leukocyte, lymphocyte, thrombocyte, erythrocyte counts, hematocrit, hemoglobin)","[2]; day 14 and day 28 postinjection, 1110 kBq or multiple dosing, n = 4",no significant change
same,difference in ALT and AST concentrations between each group,"[2]; day 28, P > 0.05, groups A–E",not significant
same,difference in Bun and Cr concentrations between treatments,"[2]; day 28, P > 0.05, groups A–E",not significant
same,liver H&E,[2]; [10],No obvious morphological difference
same,lung H&E,[2]; [10],no obvious abnormalities
same,kidney H&E,[2]; [11],brush border of a few renal tubular epithelial cells was slightly exfoliated
same,stomach H&E,[2]; [11],mild exfoliation of extensive mucosal epithelium
same,tumor cell necrosis in H&E assay,"SCLC tumors (H446) [3]; 1110 kBq, day 30, compared with PBS and unlabeled octreotide groups",highest cell necrosis
same,clusters of γH2AX foci in dissected tumors,"SCLC tumors (H446) [3]; 1110 kBq, day 30 after injection",still visible
same,tumor growth compared with the PBS control group,"SCLC tumors (H446) [3]; group C, single i.v. injection 370 kBq, monitored 30 days",significantly inhibited
same,tumor growth compared with the PBS control group,"SCLC tumors (H446) [3]; group D, single i.v. injection 1110 kBq, monitored 30 days",significantly inhibited
same,tumor growth compared with the PBS control group,"SCLC tumors (H446) [3]; group E, 3 times 370 kBq on days 0, 3, and 7, monitored 30 days",significantly inhibited
same,radiochemical purity (RCP) after incubation in mouse serum,[4],93%
same,"γH2AX protein, Western blot, H446 cells","H446 cells [5]; 1.85, 3.7, 18.5, or 37 kBq",visually increased
same,level of γH2AX in H446 cells compared to PBS,"H446 cells [5]; 18.5 and 37 kBq, ****P < 0.001",distinct dose-dependent increase
same,uptake in the lung and intestines,[6]; 1110 kBq i.v.,physiologically high uptake
same,radioactivity uptake in the thyroid,"[6]; 1110 kBq i.v., 1 to 24 h",low radioactivity uptake
same,stomach uptake at 1 h postinjection,"[6]; 1110 kBq i.v., 1 h, n = 4, mean ± s.d., gamma counter",17.99 ± 19.65 % ID/g
same,maximum tumor uptake,"[6]; 1110 kBq i.v., 3 h postinjection, n = 4, mean ± s.d.",11.46 ± 4.35 % ID/g
same,radioactivity in all tissues after 24 h,"[6]; 1110 kBq i.v., 24 h",Low levels of radioactivity
same,stomach uptake at 24 h,"[6]; 1110 kBq i.v., 24 h, n = 4, mean ± s.d.",2.87 ± 0.86 % ID/g
same,deastatination in vivo,"[6]; observed in the spleen, lung, and stomach",slight deastatination
same,in vitro cytotoxicity to A549 cells,A549 cells [7],specifically killed SSTR2-positive SCLC cells but not low-level SSTR2 A549 cells
same,"γH2AX protein expression, Western blot, A549 cells","A549 cells [8]; 1.85, 3.7, 18.5, or 37 kBq",slightly expressed only when the dose reached 18.5 or 37 kBq
same,level of γH2AX in A549 cells compared to PBS,"A549 cells [8]; 37 kBq, ***P < 0.001, still much lower than in H446",slightly higher
same,binding ratio to H446 cells in comparison to A549 cells,"H446 cells [9]; 5 × 10^6 cells in PBS, 3.7 kBq, 37 °C, 1, 3 and 6 h, gamma counter, triplicate",significantly higher
same,binding ratio to H446 cells with Oct block,H446 cells [9]; 100-fold excesses of unlabeled Oct as blocking agent,markedly decreased
